Active and inactive are the calls of the source. The calls are words filed in the database; no cut-off is given here.
Tests used:
[1] = Selective index, ratio of ID50 for mouse J774 cells to ID50 for Leishmania braziliensis LTB300
J774 = experiment: Cytotoxicity against mouse J774 cells at 100 uM relative to 5-((hydroxyimino)methyl)-2,2-dimethyl-2H-benzo[d]imidazole 1,3-dioxide; type: cell-based; conditions: j774, 100 µM
[2] = Selective index, ratio of ID50 for mouse J774 cells to ID50 for Trypanosoma cruzi Tulahuen 2
Trypanosoma cruzi [3] = experiment: Antitrypanosomal activity against Trypanosoma cruzi Colombiana assessed as parasitic cytotoxicity at 25 uM after 5 days by MTT assay; type: functional
Outline: (§1)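 Single 25 μM dose for 5 days on exponential-phase epimastigotes in BHI-Tryptose + 5% FBS, 24-well plates; MTT 0.4 mg/mL, 3 h at 37 °C after PBS wash, formazan in DMSO, OD595. PCyt = [[…] (ODd − ODdm)/(ODc − ODcm)] × 100 with medium-only blanks, compound-in-medium blanks and growth controls; three independent experiments.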

Leishmania braziliensis [4] = experiment: Antiparasitic activity against Leishmania braziliensis MHOM/BR/00/LTB300 after 5 days by MTT assay; type: functional; conditions: MHOM/BR/00/LTB300, 120 h, read-out: ID50
Outline: (§2)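 Epimastigotes (T. cruzi strains, BHI-Tryptose + 5% FBS, 28 °C) or L. braziliensis LTB300 promastigotes (axenic RPMI + 5% FBS, 28 °C) from exponential culture in 24-well plates; compounds from DMSO stock added for 5 days. Washed in PBS, 0.4 mg/mL MTT at 37 °C for 3 h, formazan dissolved in DMSO, OD595 read. Triplicate per concentration, six growth controls; 1.0–50.0 μM dose-response, ID50 = concentration reducing absorbance ratio to 50%; three independent experiments.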

Trypanosoma cruzi [5] = experiment: Antitrypanosomal activity against Trypanosoma cruzi Tulahuen 2 epimastigotes assessed as inhibition of parasite growth after 5 days; type: functional; conditions: for IC50: Trypanosoma cruzi, Tulahuen 2, 120 h, read-out: ID50 (the source's name)
Outline: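 Stationary-phase (10-day) Tulahuen 2 epimastigotes inoculated at 1×10^6 cells/mL in BHI-Tryptose + 5% FBS, 28 °C, drug added from DMSO stock (final DMSO ≤0.4%; control 0.4% DMSO). Growth followed as A600; inhibition from day-5 vs day-0 absorbance relative to control. ID50 = concentration reducing absorbance ratio to 50%; three independent experiments.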

Trypanosoma cruzi [6] = experiment: Antitrypanosomal activity against Trypanosoma cruzi CL Brener epimastigotes assessed as parasitic cytotoxicity at 25 uM after 5 days by MTT assay; type: functional; outline: as §1
[7] = Cytotoxicity against mouse J774 cells; type: cell-based; conditions: read-out: ID50 (the source's name)
Trypanosoma cruzi [8] = experiment: Antitrypanosomal activity against Trypanosoma cruzi Y epimastigotes after 5 days by MTT assay; type: functional; conditions: 120 h, read-out: ID50; outline: as §2
Trypanosoma cruzi [9] = experiment: Reduction of end products excretion levels in Trypanosoma cruzi Y epimastigotes after 2 days by [1H]NMR method; type: functional, organism-based
Outline: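 Y-strain epimastigotes treated 2 days with 5 μM compound; culture centrifuged 1500 g, 10 min, 4 °C, parasite-free supernatant stored at −20 °C. Supernatant plus DMF internal standard and D2O run by 1H NMR with water suppression; metabolite peaks confirmed by spiking and standards, compared to untreated and parasite-free medium.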

Trypanosoma cruzi [10] = experiment: Decrease of glucose uptake in Trypanosoma cruzi Y epimastigotes after 4 hrs relative to control; type: functional, organism-based
Outline: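 Y-strain epimastigotes (80×10^6/mL) washed and resuspended in PBS with 1 mM glucose, exposed 4 h to 20 μM compound from DMSO. Parasite-free supernatant refluxed 1 h with Benedict's reagent; remaining glucose quantified at 700 nm against a calibration curve.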

Leishmania braziliensis [11] = experiment: Inhibition of Mitochondrial dehydrogenase in Leishmania braziliensis MHOM/BR/00/LTB300 at 20 uM after 30 to 240 mins by MTT dye reduction assay in relative to control
Trypanosoma cruzi [12] = experiment: Inhibition of Mitochondrial dehydrogenase in Trypanosoma cruzi Y epimastigotes at 20 uM after 30 to 240 mins by MTT dye reduction assay in relative to control
Outline: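 Y-strain epimastigotes, 10^6 per well in 500 µL, 20 μM compound, 28 °C for 30–240 min with time-matched untreated controls. MTT (50 µL of 5 mg/mL) added for 4 h more, stopped with acidic isopropanol, A570 read; activity expressed as % of untreated parasites.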

Trypanosoma cruzi [13] = experiment: Antitrypanosomal activity against Trypanosoma cruzi CL Brener trypomastigotes infected in Vero cells assessed as parasite lysis at 10 uM after 2 hrs relative to untreated control; type: functional
Outline: (§3)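 Cell-culture trypomastigotes released from infected Vero cells (37 °C, 5% CO2, 5–7 days), collected by centrifugation and allowed 4 h at 37 °C to swim off. Supernatant parasites exposed to 10.0–50.0 μM for 2–26 h; lysis counted in a Neubauer chamber relative to untreated parasites; three independent experiments.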

Trypanosoma cruzi [14] = experiment: Antitrypanosomal activity against Trypanosoma cruzi CL Brener trypomastigotes infected in Vero cells assessed as parasite lysis at 50 uM after 19 hrs relative to untreated control; type: functional; outline: as §3
Trypanosoma cruzi [15] = experiment: Antitrypanosomal activity against Trypanosoma cruzi CL Brener trypomastigotes infected in Vero cells assessed as parasite lysis at 25 uM after 19 hrs relative to untreated control; type: functional; outline: as §3
Trypanosoma cruzi [16] = experiment: Antitrypanosomal activity against Trypanosoma cruzi CL Brener trypomastigotes infected in Vero cells assessed as parasite lysis at 10 uM after 22 hrs relative to untreated control; type: functional; outline: as §3
Trypanosoma cruzi [17] = experiment: Antitrypanosomal activity against Trypanosoma cruzi CL Brener trypomastigotes infected in Vero cells assessed as parasite lysis at 10 uM after 26 hrs relative to untreated control; type: functional; outline: as §3
Trypanosoma cruzi [18] = experiment: Trypanocidal activity against Trypanosoma cruzi CL Brener amastigotes infected in Vero cells assessed as parasite infection at 2.5 uM after 72 hrs
Trypanosoma cruzi [19] = experiment: Antitrypanosomal activity against Trypanosoma cruzi CL Brener trypomastigotes infected in Vero cells assessed as parasite lysis at 10 uM after 3 hrs relative to untreated control; type: functional; outline: as §3
Trypanosoma cruzi [20] = experiment: Trypanocidal activity against Trypanosoma cruzi CL Brener amastigotes infected in Vero cells assessed as parasite infection at 5 uM after 72 hrs; type: functional
Outline: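 Vero cells (4×10^7/L) on coverslips in modified Eagle's medium + 3% FBS, 37 °C; after 24 h infected with trypomastigotes (5×10^9/L) ± compound. Non-internalized parasites removed at 24 h, fresh medium ± compound, 72 h further incubation; May-Grünwald-Giemsa stain, 500 cells scored for % infected and amastigotes per cell; endocytic index = product of the two.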

Trypanosoma cruzi [21] = experiment: Antitrypanosomal activity against Trypanosoma cruzi CL Brener epimastigotes after 5 days by MTT assay; type: functional; conditions: 120 h, read-out: ID50; outline: as §2
Trypanosoma cruzi [22] = experiment: Antitrypanosomal activity against Trypanosoma cruzi Colombiana after 5 days by MTT assay; conditions: 120 h, read-out: ID50

SMILES	IC50 (Trypanosoma cruzi [5]) [µM]	IC50 (Trypanosoma cruzi [8]) [µM]	Ratio [1]	Activity (J774) [%]	Ratio [2]	Activity (Trypanosoma cruzi [3]) [%]	IC50 (Leishmania braziliensis [4]) [µM]	Activity (Trypanosoma cruzi [6]) [%]	CC50 [7] [µM]	further results
[O-][N+]1=c2ccccc2=[N+]([O-])C12CCCC2	9.5	6.4	>111.1	0.75	>42.1	94.8	3.6	83.7	> 400	–
Cc1ccc2c(c1)=[N+]([O-])C(C)(C)[N+]=2[O-]	5.1	3.3	–	–	–	35.1	30.4	61.4	–	Activity (Trypanosoma cruzi [9]): Active; Activity (Trypanosoma cruzi [10]): inactive; Activity (Leishmania braziliensis [11]): inactive; Activity (Trypanosoma cruzi [12]): inactive
COc1ccc(CC2(C)[N+]([O-])=c3ccccc3=[N+]2[O-])cc1	–	–	>11.4	0.32	8	30.8	35	–	> 400	ID50 (Trypanosoma cruzi [5]): > 50 µM
CC1(C)[N+]([O-])=c2ccc(/C=C/c3ccc4c(c3)OCO4)cc2=[N+]1[O-]	3.1	–	–	1.37	18.7	–	–	–	58	–
CC1CS(=O)(=O)CCN1/N=C/c1ccc([N+](=O)[O-])o1 (stereo not given) [NIFURTIMOX]	7.7	9.7	–	–	44.9	87	–	90	346	IC50 (Trypanosoma cruzi [21]): 4.9 µM; IC50 (Trypanosoma cruzi [22]): 3.4 µM; Activity (Trypanosoma cruzi [10]): inactive; Activity (Trypanosoma cruzi [12]): inactive
CCCCCCCCCCCCCCCCOP(=O)([O-])OCC[N+](C)(C)C [MILTEFOSINE]	–	–	15.1	–	–	–	9	–	136	Activity (Leishmania braziliensis [11]): Active
CC1(C)[N+]([O-])=c2ccc(Cl)cc2=[N+]1[O-]	10.1	–	–	1.74	3.8	–	–	–	38	–
Cc1c(Sc2ccccc2)[n+]([O-])c2cc(Cl)c(Cl)cc2[n+]1[O-]	–	–	–	–	–	–	–	–	–	Activity (Trypanosoma cruzi [12]): Active
COc1ccc2c(c1)=[N+]([O-])C1(CCCC1)[N+]=2[O-]	25	4.9	<2	0.89	4	17.3	> 50	62.6	100	–
CC1(C)[N+]([O-])=c2ccc(/C=C/c3ccc(Cl)cc3)cc2=[N+]1[O-]	8.1	–	–	1.48	6.4	–	–	–	52	–

The next lines start with results.

IC50 (Trypanosoma cruzi [5]) [µM]	IC50 (Trypanosoma cruzi [8]) [µM]	SMILES	Ratio [1]	Activity (J774) [%]	Ratio [2]	Activity (Trypanosoma cruzi [3]) [%]	IC50 (Leishmania braziliensis [4]) [µM]	Activity (Trypanosoma cruzi [6]) [%]	CC50 [7] [µM]	further results
5.4	–	CCCCCC1(C)[N+]([O-])=c2ccccc2=[N+]1[O-]	<4.7	0.01	43.1	77.1	> 50	88.2	233	–
40	–	CC1(Cc2ccc(Cl)cc2)[N+]([O-])=c2ccccc2=[N+]1[O-]	–	1.42	1.4	–	–	–	55	–
> 50	–	CC1(Cc2ccccc2)[N+]([O-])=c2ccccc2=[N+]1[O-]	14.6	0.46	<6	18.6	20.7	47	302	–
14.5	9.9	CC1(C)[N+]([O-])=c2cc(Cl)c(Cl)cc2=[N+]1[O-]	9.9	0.87	6.9	94.4	10.1	88.3	100	–
7.4	–	O=C(Cn1ccnc1[N+](=O)[O-])NCc1ccccc1 [BENZNIDAZOLE]	–	–	–	–	–	–	–	Activity (Trypanosoma cruzi [12]): Active
7.9	15.8	Cc1ccc2c(c1)=[N+]([O-])C1(CCCC1)[N+]=2[O-]	7.1	1.22	8	59.3	8.9	56.5	63	Activity (Trypanosoma cruzi [9]): Active; Activity (Trypanosoma cruzi [13]): 1%; Activity (Trypanosoma cruzi [14]): 52%; Activity (Trypanosoma cruzi [15]): 24%; Activity (Trypanosoma cruzi [10]): Active; Activity (Leishmania braziliensis [11]): Active; Activity (Trypanosoma cruzi [16]): 25%; Activity (Trypanosoma cruzi [17]): 24%; Activity (Trypanosoma cruzi [18]): 34.8%; Activity (Trypanosoma cruzi [12]): inactive; Activity (Trypanosoma cruzi [19]): 39%; Activity (Trypanosoma cruzi [20]): 14.7%
–	16.4	CC1(C)[N+]([O-])=c2ccc(/C=N/O)cc2=[N+]1[O-]	<1.5	–	6.2	21.7	> 50	46.6	77	IC50 (Trypanosoma cruzi [21]): > 40 µM
19.8	5.7	[O-][N+]1=c2ccc(/C=N/O)cc2=[N+]([O-])C12CCCC2	4.9	0.82	6.6	29	26.7	65.6	130	–
16.3	3.5	[O-][N+]1=c2ccc(Br)cc2=[N+]([O-])C12CCCC2	3.7	0.82	6.1	83.8	26.7	91.5	100	Activity (Trypanosoma cruzi [9]): Active; Activity (Trypanosoma cruzi [13]): 0%; Activity (Trypanosoma cruzi [10]): Active; Activity (Leishmania braziliensis [11]): Active; Activity (Trypanosoma cruzi [16]): 16%; Activity (Trypanosoma cruzi [17]): 16%; Activity (Trypanosoma cruzi [12]): inactive; Activity (Trypanosoma cruzi [19]): 35%
12	5.3	[O-][N+]1=c2cc(Cl)c(Cl)cc2=[N+]([O-])C12CCCC2	7.2	1.65	3.3	60.9	5.4	67.1	39	–
8.4	–	CC1(Cc2ccc([N+](=O)[O-])cc2)[N+]([O-])=c2ccccc2=[N+]1[O-]	–	0.47	14.5	–	–	–	122	–

Reference: ChEMBL document CHEMBL1155286, “Second generation of 2H-benzimidazole 1,3-dioxide derivatives as anti-trypanosomatid agents: synthesis, biological evaluation, and mode of action studies” (Eur J Med Chem, 2009)
